In ChEMBL document CHEMBL1629614, “Inhibition of methionyl-tRNA synthetase by REP8839 and effects of resistance mutations on enzyme activity” (Antimicrob Agents Chemother, 2009):
In brackets after ≈: the same amount, converted by molar mass.

Columns and labels:
Methionine--tRNA ligase [1] = biological target: Methionine--tRNA ligase (Staphylococcus aureus subsp. aureus MW2, UniProt Q8NY00, I57N); experiment: Inhibition of Staphylococcus aureus MetRS I57N mutant
How it was run: (§1)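 Purified recombinant S. aureus MetRS (mutant, expressed in E. coli) was tested by ATP:PPi exchange with [32P]PPi, using 125 mM methionine and 100 μM ATP so that the IC50 sits above enzyme concentration. Inhibitor was in DMSO (8% final), over 1 μM to 0.05 nM. A sigmoidal fit gave the IC50, and Ki = IC50/[(1+[Met]/KmMet)(1+KmATP/[ATP])], with KmMet taken at that ATP level.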

Methionine--tRNA ligase [2] = biological target: Methionine--tRNA ligase (Staphylococcus aureus subsp. aureus MW2, UniProt Q8NY00, G223C); experiment: Inhibition of Staphylococcus aureus MetRS G223C mutant; how it was run: as §1
Methionine--tRNA ligase [3] = biological target: Methionine--tRNA ligase (Staphylococcus aureus subsp. aureus MW2, UniProt Q8NY00, V108M); experiment: Inhibition of Staphylococcus aureus MetRS V108M mutant; how it was run: as §1
Methionine--tRNA ligase [4] = biological target: Methionine--tRNA ligase (Staphylococcus aureus subsp. aureus MW2, UniProt Q8NY00, G54S); experiment: Inhibition of Staphylococcus aureus MetRS G54S mutant
Methionine--tRNA ligase [5] = biological target: Methionine--tRNA ligase (Staphylococcus aureus subsp. aureus MW2, UniProt Q8NY00, I57N/V242F); experiment: Inhibition of Staphylococcus aureus MetRS I57N V242F mutant
Methionine--tRNA ligase [6] = biological target: Methionine--tRNA ligase (Staphylococcus aureus subsp. aureus MW2, UniProt Q8NY00, I238F/I57N); experiment: Inhibition of Staphylococcus aureus MetRS I57N I238F mutant
Methionine--tRNA ligase [7] = biological target: Methionine--tRNA ligase (Staphylococcus aureus subsp. aureus MW2, UniProt Q8NY00, A247E/I57N); experiment: Inhibition of Staphylococcus aureus MetRS I57N A247E mutant
Methionine--tRNA ligase [8] = biological target: Methionine--tRNA ligase (Staphylococcus aureus subsp. aureus MW2, UniProt Q8NY00, G54S/I57N); experiment: Inhibition of Staphylococcus aureus MetRS I57N G54S mutant
Methionine--tRNA ligase [9] = biological target: Methionine--tRNA ligase (Staphylococcus aureus subsp. aureus MW2, UniProt Q8NY00, A64P/G54A); experiment: Inhibition of Staphylococcus aureus MetRS G54A A64P mutant
A549 = experiment: Cytotoxicity against human A549 cells by MTT assay; format: cell-based
[10] = Cytotoxicity against rat H42E cells by MTT assay; format: cell-based
Staphylococcus aureus [11] = experiment: Antimicrobial activity against Staphylococcus aureus expressing MetRS I57N G54S mutant; format: functional
Staphylococcus aureus [12] = experiment: Antimicrobial activity against Staphylococcus aureus expressing MetRS G54A A64P mutant; format: functional
Methionine--tRNA ligase [13] = biological target: Methionine--tRNA ligase (Staphylococcus aureus subsp. aureus MW2, UniProt Q8NY00, L213W); experiment: Inhibition of Staphylococcus aureus MetRS L213W mutant; how it was run: as §1
Methionine--tRNA ligase [14] = biological target: Methionine--tRNA ligase (Staphylococcus aureus subsp. aureus MW2, UniProt Q8NY00, A247E); experiment: Inhibition of Staphylococcus aureus MetRS A247E mutant; how it was run: as §1
Staphylococcus aureus [15] = experiment: Antimicrobial activity against Staphylococcus aureus expressing MetRS gene; format: functional
Streptococcus pneumoniae [16] = experiment: Antimicrobial activity against Streptococcus pneumoniae expressing MetRS1 gene; format: functional
Escherichia coli = experiment: Antimicrobial activity against Escherichia coli expressing MetRS gene; format: functional
Haemophilus influenzae = experiment: Antimicrobial activity against Haemophilus influenzae expressing MetRS gene; format: functional
Streptococcus pneumoniae [17] = experiment: Antimicrobial activity against Streptococcus pneumoniae expressing MetRS2 gene; format: functional
[18] = Inhibition of Staphylococcus aureus MetRS
How it was run: (§2)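 tRNA aminoacylation with scintillation proximity detection. Purified MetRS in 40 mM Tris-HCl pH 8.0, 10 mM Mg acetate, 2.5 mM ATP, 80 mM KCl, 2.5 mM DTT, BSA, [3H]methionine (7 μM Met), 1 μg/ml crude E. coli tRNA. Human enzymes had 0.2–0.6 mM spermine, and substrate, Mg and enzyme levels were optimized per ortholog. Inhibitor was a DMSO serial dilution, 1 μM to 0.05 nM (final), 8% DMSO final, 30 min at room temperature. Reactions were EDTA-stopped, and charged tRNA was captured on polylysine YSi beads at pH 2.0. IC50 came from a four-parameter logistic fit versus DMSO control.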

[19] = Inhibition of Streptococcus pneumoniae MetRS1; how it was run: as §2
[20] = Inhibition of Escherichia coli MetRS; how it was run: as §2
[21] = Inhibition of human mitochondrial MetRS; how it was run: as §2
Methionine--tRNA ligase [22] = biological target: T1, Methionine--tRNA ligase (Haemophilus influenzae (strain ATCC 51907 / DSM 11121 / KW20 / Rd), UniProt P43828); experiment: Inhibition of Haemophilus influenzae MetRS; how it was run: as §2
T1 sequence (P43828 whole entry): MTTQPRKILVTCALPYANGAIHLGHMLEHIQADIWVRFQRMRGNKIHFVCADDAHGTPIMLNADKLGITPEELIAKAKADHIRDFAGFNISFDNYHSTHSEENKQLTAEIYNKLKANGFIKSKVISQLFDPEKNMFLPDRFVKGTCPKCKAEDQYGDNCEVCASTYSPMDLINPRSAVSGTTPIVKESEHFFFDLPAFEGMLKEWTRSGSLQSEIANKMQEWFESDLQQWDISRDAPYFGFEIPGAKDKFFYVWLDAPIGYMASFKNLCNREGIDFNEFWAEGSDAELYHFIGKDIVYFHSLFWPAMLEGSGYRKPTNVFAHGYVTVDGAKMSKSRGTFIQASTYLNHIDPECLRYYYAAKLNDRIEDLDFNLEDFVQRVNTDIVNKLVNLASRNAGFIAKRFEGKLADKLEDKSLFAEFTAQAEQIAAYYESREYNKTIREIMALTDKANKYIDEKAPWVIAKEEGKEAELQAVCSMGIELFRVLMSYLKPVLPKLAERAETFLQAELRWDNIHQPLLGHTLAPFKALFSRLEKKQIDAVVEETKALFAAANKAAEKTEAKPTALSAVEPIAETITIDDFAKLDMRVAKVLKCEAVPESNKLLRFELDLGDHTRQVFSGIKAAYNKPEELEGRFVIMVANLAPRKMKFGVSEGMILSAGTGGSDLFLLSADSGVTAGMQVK

[23] = Inhibition of Streptococcus pneumoniae MetRS2; how it was run: as §2
[24] = Inhibition of human cytoplasmic MetRS; how it was run: as §2
Staphylococcus aureus [25] = experiment: Antimicrobial activity against Staphylococcus aureus expressing MetRS L213W mutant; format: functional
Staphylococcus aureus [26] = experiment: Antimicrobial activity against Staphylococcus aureus expressing MetRS A247E mutant; format: functional
Staphylococcus aureus [27] = experiment: Antimicrobial activity against Staphylococcus aureus expressing MetRS I57N mutant; format: functional
Staphylococcus aureus [28] = experiment: Antimicrobial activity against Staphylococcus aureus expressing MetRS G223C mutant; format: functional
Staphylococcus aureus [29] = experiment: Antimicrobial activity against Staphylococcus aureus expressing MetRS V108M mutant; format: functional
Staphylococcus aureus [30] = experiment: Antimicrobial activity against Staphylococcus aureus expressing MetRS G54S mutant; format: functional
Staphylococcus aureus [31] = experiment: Antimicrobial activity against Staphylococcus aureus expressing MetRS I57N V242F mutant; format: functional
Staphylococcus aureus [32] = experiment: Antimicrobial activity against Staphylococcus aureus expressing MetRS I57N I238F mutant; format: functional
Staphylococcus aureus [33] = experiment: Antimicrobial activity against Staphylococcus aureus expressing MetRS I57N A247E mutant; format: functional

Work on `C=C(F)c1sc(CNCCCNc2cc(=O)c3ccccc3[nH]2)c(C)c1Br` [BEDEROCIN] yielded a Ki (Methionine--tRNA ligase [1]) of 0.08 nM, a Ki (Methionine--tRNA ligase [2]) of 0.51 nM and a Ki (Methionine--tRNA ligase [3]) of 0.11 nM. It also gave a Ki (Methionine--tRNA ligase [4]) of 85 nM, a Ki (Methionine--tRNA ligase [5]) of 15 nM and a Ki (Methionine--tRNA ligase [6]) of 350 nM. The Ki (Methionine--tRNA ligase [7]) was 60 nM, the Ki (Methionine--tRNA ligase [8]) was 900 nM and the Ki (Methionine--tRNA ligase [9]) was 1900 nM. It also gave an IC50 (A549) greater than 20000 nM, an IC50 [10] greater than 20000 nM and an MIC (Staphylococcus aureus [11]) of 32 µg/mL (≈ 71.1 µM). The MIC (Staphylococcus aureus [12]) was 32 µg/mL (≈ 71.1 µM), the Ki (Methionine--tRNA ligase [13]) was 0.04 nM and the Ki (Methionine--tRNA ligase [14]) was 0.06 nM. For the same compound, the MIC (Staphylococcus aureus [15]) was 0.12 µg/mL (≈ 0.266 µM), the MIC (Streptococcus pneumoniae [16]) was 0.12 µg/mL (≈ 0.266 µM) and the MIC (Escherichia coli) was 16 µg/mL (≈ 35.5 µM). The MIC (Haemophilus influenzae) was greater than 64 µg/mL, the MIC (Streptococcus pneumoniae [17]) was 32 µg/mL (≈ 71.1 µM) and the Ki [18] was 0.01 nM. For the same compound, the Ki [19] was 0.055 nM, the Ki [20] was 10 nM and the Ki [21] was 23 nM. For the same compound, the Ki (Methionine--tRNA ligase [22]) was 225 nM, the Ki [23] was greater than 5000 nM and the Ki [24] was greater than 20000 nM. The MIC (Staphylococcus aureus [25]) was 2 µg/mL (≈ 4.44 µM), the MIC (Staphylococcus aureus [26]) was 4 µg/mL (≈ 8.88 µM) and the MIC (Staphylococcus aureus [27]) was 8 µg/mL (≈ 17.8 µM). For the same compound, the MIC (Staphylococcus aureus [28]) was 8 µg/mL (≈ 17.8 µM), the MIC (Staphylococcus aureus [29]) was 8 µg/mL (≈ 17.8 µM) and the MIC (Staphylococcus aureus [30]) was 16 µg/mL (≈ 35.5 µM). It also gave an MIC (Staphylococcus aureus [31]) of 32 µg/mL (≈ 71.1 µM), an MIC (Staphylococcus aureus [32]) of 32 µg/mL (≈ 71.1 µM) and an MIC (Staphylococcus aureus [33]) of 32 µg/mL (≈ 71.1 µM).
